From ChEMBL document CHEMBL3734668, “Evaluation of small molecule SecA inhibitors against methicillin-resistant Staphylococcus aureus” (Bioorg Med Chem, 2015)
Converted amounts (≈) assume the structure as drawn. The source made the active and inactive calls. The rule behind the calls is not given here.

Columns and labels:
[1] = molecular target: T1, Protein translocase subunit SecA 1 (Staphylococcus aureus (strain NCTC 8325), UniProt O06446); experiment: Inhibition of Staphylococcus aureus ATCC 35556 SecA1 liposomal ion channel activity in Xenopus laevis oocytes incubated for 3 hrs measured by recording ion current for 1 min; type: cell-based
T1 sequence (O06446 whole entry): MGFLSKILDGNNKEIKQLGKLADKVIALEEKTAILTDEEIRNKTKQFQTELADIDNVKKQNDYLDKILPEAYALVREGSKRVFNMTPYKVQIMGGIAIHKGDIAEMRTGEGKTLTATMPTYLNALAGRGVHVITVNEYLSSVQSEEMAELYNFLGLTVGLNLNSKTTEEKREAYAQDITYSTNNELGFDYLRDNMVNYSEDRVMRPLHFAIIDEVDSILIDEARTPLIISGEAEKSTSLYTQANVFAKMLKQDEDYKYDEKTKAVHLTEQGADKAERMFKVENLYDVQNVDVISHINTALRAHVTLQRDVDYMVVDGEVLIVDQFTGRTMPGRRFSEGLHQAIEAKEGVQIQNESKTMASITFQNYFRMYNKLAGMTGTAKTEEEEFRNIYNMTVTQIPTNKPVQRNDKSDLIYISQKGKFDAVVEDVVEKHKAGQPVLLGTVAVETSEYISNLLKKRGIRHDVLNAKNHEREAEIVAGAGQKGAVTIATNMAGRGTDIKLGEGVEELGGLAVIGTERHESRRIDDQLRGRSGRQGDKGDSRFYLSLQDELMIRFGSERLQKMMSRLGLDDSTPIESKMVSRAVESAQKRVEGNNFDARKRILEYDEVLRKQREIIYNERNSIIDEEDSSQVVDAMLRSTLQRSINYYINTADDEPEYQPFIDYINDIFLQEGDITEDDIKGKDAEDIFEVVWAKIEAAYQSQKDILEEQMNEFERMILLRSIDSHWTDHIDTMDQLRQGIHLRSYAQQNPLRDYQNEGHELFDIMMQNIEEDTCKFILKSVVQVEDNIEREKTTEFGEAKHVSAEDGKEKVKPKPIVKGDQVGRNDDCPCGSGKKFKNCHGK
Procedure, shortened: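 Xenopus laevis oocytes injected at animal pole with 50 nl containing 120 ng liposomes, 120 ng SaSecA1, 14 ng proOmpA, 2 mM ATP, 1 mM Mg(OAc)2 plus varying inhibitor. Incubated 3 hr at 23 °C, then ion current recorded continuously 1 min.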

Staphylococcus aureus [2] = experiment: Bactericidal activity against Methicillin sensitive Staphylococcus aureus ATCC 6538 assessed as CFU reduction at 30 uM for 1 hr; type: functional
Procedure, shortened: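 Log-phase LB cultures (OD600 ≈ 0.5) mixed with a range of inhibitor concentrations, shaken at 1,000 rpm, 37 °C, 1 hr, under normal room light. Cultures serially diluted in LB, plated on LB agar, incubated overnight at 37 °C. CFU counted; bactericidal effect taken as CFU reduction versus untreated control.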

Staphylococcus aureus [3] = experiment: Bactericidal activity against Methicillin resistant Staphylococcus aureus Mu50 assessed as CFU reduction for 1 hr; type: functional, organism-based
Procedure, shortened: (§1)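 Log-phase Mu50 cultures (OD600 ≈ 0.5) mixed with a range of inhibitor concentrations, shaken 1,000 rpm at 37 °C for 1 hr under normal room light. Cultures then serially diluted in LB, plated on LB agar and incubated overnight at 37 °C. Activity expressed as reduction in CFU relative to untreated control containing matching DMSO.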

Staphylococcus aureus [4] = experiment: Bacteriostatic activity against Staphylococcus aureus Mu3 after 24 hrs; type: functional; details: Mu3, 24 h
Procedure, shortened: (§2)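 Broth microdilution MIC per CLSI guidance in LB, 37 °C, shaking 250 rpm, 24 hr; run in triplicate in three separate experiments. MIC taken as lowest inhibitor concentration with no growth. Compounds from DMSO stocks; untreated controls carry equal DMSO.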

[5] = molecular target: T2, Protein translocase subunit SecA 1 (Staphylococcus aureus (strain NCTC 8325)) (UniProt O06446); experiment: Inhibition of Staphylococcus aureus SecA1 assessed as reduction in secretion of enterotoxin B at 10 uM by Western blot analysis
T2 sequence (whole entry): T1 sequence (O06446 whole entry)
Procedure, shortened: (§3)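 S. aureus Mu50 grown in LB at 37 °C; inhibitor added at mid-log phase and cultures sampled at several time points. Supernatants separated by centrifugation, filtered 0.45 μm, and probed by Western blot with antibodies to α-hemolysin, TSST-1 or enterotoxin B.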

Staphylococcus aureus [6] = experiment: Potency index, ratio of MIC for norfloxacin to MIC for test compound against Methicillin resistant Staphylococcus aureus; type: functional
Staphylococcus aureus [7] = experiment: Bactericidal activity against Methicillin resistant Staphylococcus aureus Mu50 assessed as CFU reduction at 30 uM for 1 hr; type: functional; procedure, shortened: as §1
Staphylococcus aureus [8] = experiment: Bacteriostatic activity against Staphylococcus aureus Mu50 after 24 hrs; type: functional; details: Mu50, 24 h
Procedure, shortened: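 Broth microdilution per CLSI guidelines in LB. Inhibitor added to dilute early-log culture (OD600 ≈ 0.05), 37 °C, 250 rpm, 24 hrs. Run in triplicate in three separate experiments. MIC read as the lowest concentration with no growth.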

Staphylococcus aureus [9] = experiment: Potency index, ratio of MIC for rifampicin to MIC for test compound against Methicillin resistant Staphylococcus aureus; type: functional
Staphylococcus aureus [10] = experiment: Potency index, ratio of MIC for tetracycline to MIC for test compound against Methicillin resistant Staphylococcus aureus; type: functional
Staphylococcus aureus [11] = experiment: Potency index, ratio of MIC for ampicillin to MIC for test compound against Methicillin resistant Staphylococcus aureus; type: functional
Staphylococcus aureus [12] = experiment: Bacteriostatic activity against Staphylococcus aureus Newman after 24 hrs; type: functional; procedure, shortened: as §2
Staphylococcus aureus [13] = experiment: Effect on general protein synthesis in Staphylococcus aureus Mu50 at 10 uM measured within 15 hrs; type: ADME, organism-based; details: in vivo
Staphylococcus aureus [14] = experiment: Bacteriostatic activity against Staphylococcus aureus ATCC 6538 after 24 hrs; type: functional; details: ATCC 6538, 24 h
Staphylococcus aureus [15] = experiment: Bacteriostatic activity against Staphylococcus aureus K2068 overexpressing MepA; type: functional; procedure, shortened: as §2
[16] = molecular target: T2, Protein translocase subunit SecA 1 (Staphylococcus aureus (strain NCTC 8325)); experiment: Inhibition of Staphylococcus aureus SecA1 assessed as reduction in secretion of TSST-1 at 10 uM by Western blot analysis; procedure, shortened: as §3
[17] = molecular target: T2, Protein translocase subunit SecA 1 (Staphylococcus aureus (strain NCTC 8325)); experiment: Inhibition of Staphylococcus aureus SecA1 assessed as reduction in secretion of alpha-hemolysin at 10 uM by Western blot analysis; procedure, shortened: as §3
Staphylococcus aureus [18] = experiment: Bacteriostatic activity against MepA deficient Staphylococcus aureus K2908; type: functional; procedure, shortened: as §2
Staphylococcus aureus [19] = experiment: Bacteriostatic activity against Staphylococcus aureus K2361 overexpressing NorA; type: functional; procedure, shortened: as §2
Staphylococcus aureus [20] = experiment: Bacteriostatic activity against wild type Staphylococcus aureus 8325-4; type: functional; procedure, shortened: as §2

In the case of CCCCCCC1c2ccc(O)cc2Oc2cc(O)ccc21, the IC50 [1] is reported as 1000 nM, the Activity (Staphylococcus aureus [2]) is reported as 2 log10CFU/ml and the Activity (Staphylococcus aureus [3]) is reported as “Dose-dependent effect”. For the same compound, the MIC (Staphylococcus aureus [4]) was 4 µg/mL (≈ 13.4 µM), the inhibition [5] was “Active” and the Ratio (Staphylococcus aureus [6]) was 7. The Activity (Staphylococcus aureus [7]) was >3 log10CFU/ml, the MIC (Staphylococcus aureus [8]) was 4 µg/mL (≈ 13.4 µM) and the Ratio (Staphylococcus aureus [9]) was 250. For the same compound, the Ratio (Staphylococcus aureus [10]) was 7, the Ratio (Staphylococcus aureus [11]) was 250 and the MIC (Staphylococcus aureus [12]) was 4 µg/mL (≈ 13.4 µM). The Activity (Staphylococcus aureus [13]) was “Non-toxic”, the MIC (Staphylococcus aureus [14]) was 4 µg/mL (≈ 13.4 µM) and the MIC (Staphylococcus aureus [15]) was 4 µg/mL (≈ 13.4 µM). For the same compound, the inhibition [16] was “Active”, the inhibition [17] was “Active” and the MIC (Staphylococcus aureus [18]) was 4 µg/mL (≈ 13.4 µM). For the same compound, the MIC (Staphylococcus aureus [19]) was 4 µg/mL (≈ 13.4 µM) and the MIC (Staphylococcus aureus [20]) was 4 µg/mL (≈ 13.4 µM).
